Test results reported in ChEMBL document CHEMBL3120154, “2-[N-Alkyl(R-phenyl)-aminomethyl]-3-phenyl-7-trifluoromethylquinoxalines as anticancer agents inhibitors of folate enzymes” (Eur J Med Chem, 2014).

Columns and labels:
Format in all cases: functional
[1] = test system: LOX IMVI; test: Cytotoxicity against human LOXIMVI cells at 10^-6 M after 48 hrs by SRB assay; conditions: read-out: GI
In short: (§1)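 Run in the NCI 60-cell-line screen after a three-line prescreen. Cells got a 48 h drug exposure; viability/growth was estimated with the sulforhodamine B protein assay. Growth inhibition (I%) was recorded at 100, 10, 1, 0.1 and 0.01 micromolar. Percent growth is relative to untreated control cells, and negative values indicate cell kill.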

[2] = test system: SNB-19; test: Cytotoxicity against human SNB19 cells at 10^-6 M after 48 hrs by SRB assay; conditions: SNB-19, 48 h, read-out: GI
[3] = test system: SF-268; test: Cytotoxicity against human SF268 cells at 10^-6 M after 48 hrs by SRB assay; conditions: SF-268, 48 h, read-out: GI
In short: (§2)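 Second-stage screen in the 60-cell-line human tumor panel at NCI, over a 5-log range (100, 10, 1, 0.1, 0.01 micromolar). Cells were exposed to drug for 48 h and growth was estimated with a sulforhodamine B protein stain. The value is percent growth inhibition at each concentration.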

[4] = test system: MDA-MB-435; test: Cytotoxicity against human MDA-MB-435 cells at 10^-6 M after 48 hrs by SRB assay; conditions: MDA-MB-435, 48 h, read-out: GI; in short: as §1
[5] = Cytotoxicity against human Hs578T cells at 10^-6 M after 48 hrs by SRB assay; conditions: Hs-578T, read-out: GI
In short: (§3)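 Run by NCI on its 60-line human tumor cell panel, after a three-cell-line prescreen. Cells were exposed to drug for 48 h over a 5-log range: 100, 10, 1, 0.1 and 0.01 micromolar. Growth was estimated by sulforhodamine B (SRB) protein staining. Percent growth inhibition (I%) was recorded at each concentration relative to untreated control cells.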

[6] = test system: NCI/ADR-RES; test: Cytotoxicity against human NCI/ADR-RES cells at 10^-6 M after 48 hrs by SRB assay; conditions: read-out: GI; in short: as §1
[7] = test system: DU-145; test: Cytotoxicity against human DU145 cells at 10^-6 M after 48 hrs by SRB assay; conditions: DU-145, 48 h, read-out: GI; in short: as §3
[8] = test system: MCF7; test: Cytotoxicity against human MCF7 cells at 10^-6 M after 48 hrs by SRB assay; conditions: MCF7, 48 h, read-out: GI; in short: as §1
[9] = test system: CAKI-1; test: Cytotoxicity against human Caki1 cells at 10^-6 M after 48 hrs by SRB assay; conditions: CAKI-1, 48 h, read-out: GI; in short: as §3
[10] = test system: ACHN; test: Cytotoxicity against human ACHN cells at 10^-6 M after 48 hrs by SRB assay; conditions: read-out: GI; in short: as §3
[11] = test system: SK-OV-3; test: Cytotoxicity against human SKOV3 cells at 10^-6 M after 48 hrs by SRB assay; conditions: SK-OV-3, 48 h, read-out: GI; in short: as §2
[12] = test system: OVCAR-8; test: Cytotoxicity against human OVCAR8 cells at 10^-6 M after 48 hrs by SRB assay; conditions: OVCAR-8, 48 h, read-out: GI; in short: as §2
[13] = Cytotoxicity against human OVCAR5 cells at 10^-6 M after 48 hrs by SRB assay; conditions: OVCAR-5, 48 h, read-out: GI; in short: as §2
[14] = test system: IGROV-1; test: Cytotoxicity against human IGROV1 cells at 10^-6 M after 48 hrs by SRB assay; conditions: IGROV-1, 48 h, read-out: GI; in short: as §1
[15] = test system: SK-MEL-5; test: Cytotoxicity against human SK-MEL-5 cells at 10^-6 M after 48 hrs by SRB assay; conditions: SK-MEL-5, 48 h, read-out: GI; in short: as §2
[16] = test system: NCI-H522; test: Cytotoxicity against human NCI-H522 cells at 10^-6 M after 48 hrs by SRB assay; conditions: NCI-H522, 48 h, read-out: GI; in short: as §1
[17] = test system: COLO 205; test: Cytotoxicity against human COLO205 cells at 10^-6 M after 48 hrs by SRB assay; conditions: COLO 205, 48 h, read-out: GI; in short: as §3
[18] = test system: NCI-H460; test: Cytotoxicity against human NCI-H460 cells at 10^-6 M after 48 hrs by SRB assay; conditions: NCI-H460, 48 h, read-out: GI; in short: as §1
[19] = test system: NCI-H322M; test: Cytotoxicity against human NCI-H322M cells at 10^-6 M after 48 hrs by SRB assay; conditions: read-out: GI; in short: as §1
[20] = test system: HOP-62; test: Cytotoxicity against human HOP62 cells at 10^-6 M after 48 hrs by SRB assay; conditions: HOP-62, 48 h, read-out: GI; in short: as §3
[21] = Cytotoxicity against human EKVX cells at 10^-6 M after 48 hrs by SRB assay; conditions: read-out: GI; in short: as §3
[22] = test system: CCRF-CEM; test: Cytotoxicity against human CCRF-CEM cells at 10^-6 M after 48 hrs by SRB assay; conditions: read-out: GI; in short: as §3
[23] = test system: T47D; test: Cytotoxicity against human T47D cells at 10^-5 M after 48 hrs by SRB assay; conditions: read-out: GI
[24] = test system: NCI/ADR-RES; test: Cytotoxicity against human NCI/ADR-RES cells at 10^-5 M after 48 hrs by SRB assay; conditions: read-out: GI; in short: as §1
[25] = test system: DU-145; test: Cytotoxicity against human DU145 cells at 10^-5 M after 48 hrs by SRB assay; conditions: DU-145, 48 h, read-out: GI; in short: as §3
[26] = test system: PC-3; test: Cytotoxicity against human PC3 cells at 10^-5 M after 48 hrs by SRB assay; conditions: PC-3, 48 h, read-out: GI; in short: as §2
[27] = test system: RXF 393; test: Cytotoxicity against human RXF393 cells at 10^-5 M after 48 hrs by SRB assay; conditions: RXF 393, 48 h, read-out: GI; in short: as §2
[28] = test system: CAKI-1; test: Cytotoxicity against human Caki1 cells at 10^-5 M after 48 hrs by SRB assay; conditions: CAKI-1, 48 h, read-out: GI; in short: as §3
[29] = test system: OVCAR-8; test: Cytotoxicity against human OVCAR8 cells at 10^-5 M after 48 hrs by SRB assay; conditions: OVCAR-8, 48 h, read-out: GI; in short: as §2
[30] = test system: OVCAR-3; test: Cytotoxicity against human OVCAR3 cells at 10^-5 M after 48 hrs by SRB assay; conditions: OVCAR-3, 48 h, read-out: GI; in short: as §1
[31] = test system: KM12; test: Cytotoxicity against human KM12 cells at 10^-5 M after 48 hrs by SRB assay; conditions: KM12, 48 h, read-out: GI; in short: as §1
[32] = test system: HT-29; test: Cytotoxicity against human HT-29 cells at 10^-5 M after 48 hrs by SRB assay; conditions: HT-29, 48 h, read-out: GI; in short: as §3
[33] = test system: HCT-15; test: Cytotoxicity against human HCT15 cells at 10^-5 M after 48 hrs by SRB assay; conditions: HCT-15, 48 h, read-out: GI; in short: as §3
[34] = test system: HCT-116; test: Cytotoxicity against human HCT116 cells at 10^-5 M after 48 hrs by SRB assay; conditions: HCT-116, 48 h, read-out: GI; in short: as §3
[35] = test system: NCI-H522; test: Cytotoxicity against human NCI-H522 cells at 10^-5 M after 48 hrs by SRB assay; conditions: NCI-H522, 48 h, read-out: GI; in short: as §1
[36] = test system: NCI-H460; test: Cytotoxicity against human NCI-H460 cells at 10^-5 M after 48 hrs by SRB assay; conditions: NCI-H460, 48 h, read-out: GI; in short: as §1
[37] = test system: NCI-H322M; test: Cytotoxicity against human NCI-H322M cells at 10^-5 M after 48 hrs by SRB assay; conditions: read-out: GI; in short: as §1
[38] = test system: HOP-92; test: Cytotoxicity against human HOP92 cells at 10^-5 M after 48 hrs by SRB assay; conditions: HOP-92, 48 h, read-out: GI; in short: as §3

SMILES	inhibition of growth at 1 µM [1] [%]	inhibition of growth at 1 µM [2] [%]	inhibition of growth at 1 µM [3] [%]	inhibition of growth at 1 µM [4] [%]	inhibition of growth at 1 µM [5] [%]	inhibition of growth at 1 µM [6] [%]	inhibition of growth at 1 µM [7] [%]	inhibition of growth at 1 µM [8] [%]	inhibition of growth at 1 µM [9] [%]	inhibition of growth at 1 µM [10] [%]	inhibition of growth at 1 µM [11] [%]	inhibition of growth at 1 µM [12] [%]	inhibition of growth at 1 µM [13] [%]	inhibition of growth at 1 µM [14] [%]	inhibition of growth at 1 µM [15] [%]	inhibition of growth at 1 µM [16] [%]	inhibition of growth at 1 µM [17] [%]	inhibition of growth at 1 µM [18] [%]	inhibition of growth at 1 µM [19] [%]	inhibition of growth at 1 µM [20] [%]	further results
CCN(Cc1nc2cc(C(F)(F)F)ccc2nc1-c1ccccc1)c1ccc(OC)c(OC)c1	< 40	< 40	< 40	< 40	< 40	< 40	< 40	< 40	19	< 40	< 40	45	< 40	< 40	< 40	< 40	< 40	< 40	< 40	< 40	inhibition of growth at 1 µM [21]: < 40%; inhibition of growth at 1 µM [22]: < 40%; inhibition of growth at 10 µM [23]: 24%; inhibition of growth at 10 µM [24]: 21%; inhibition of growth at 10 µM [25]: 26%; inhibition of growth at 10 µM [26]: 56%; inhibition of growth at 10 µM [27]: 102%; inhibition of growth at 10 µM [28]: 29%; inhibition of growth at 10 µM [29]: 72%; inhibition of growth at 10 µM [30]: 31%; inhibition of growth at 10 µM [31]: < 40%; inhibition of growth at 10 µM [32]: 40%; inhibition of growth at 10 µM [33]: 17%; inhibition of growth at 10 µM [34]: 43%; inhibition of growth at 10 µM [35]: 28%; inhibition of growth at 10 µM [36]: 25%; inhibition of growth at 10 µM [37]: < 40%; inhibition of growth at 10 µM [38]: 21%
C#CCN(Cc1nc2cc(C(F)(F)F)ccc2nc1-c1ccccc1)c1ccc(C)cc1	< 40	54	< 40	104	< 40	109	< 40	64	< 40	< 40	< 40	< 40	< 40	< 40	< 40	49	108	62	< 40	56	inhibition of growth at 1 µM [21]: < 40%; inhibition of growth at 1 µM [22]: < 40%; inhibition of growth at 10 µM [23]: 78%; inhibition of growth at 10 µM [24]: 113%; inhibition of growth at 10 µM [25]: < 40%; inhibition of growth at 10 µM [26]: < 40%; inhibition of growth at 10 µM [27]: 70%; inhibition of growth at 10 µM [28]: 82%; inhibition of growth at 10 µM [29]: 62%; inhibition of growth at 10 µM [30]: 125%; inhibition of growth at 10 µM [31]: 137%; inhibition of growth at 10 µM [32]: 99%; inhibition of growth at 10 µM [33]: 110%; inhibition of growth at 10 µM [34]: 79%; inhibition of growth at 10 µM [35]: 76%; inhibition of growth at 10 µM [36]: 75%; inhibition of growth at 10 µM [37]: 62%; inhibition of growth at 10 µM [38]: < 40%
